For 45 molecules, EC50 and CC50 results are on record in ChEMBL document CHEMBL3632518, “Synthesis and anti-HCV determinant motif identification in pyranone carboxamide scaffold” (Bioorg Med Chem Lett, 2015).

In general, EC50 refers to the concentration needed to bring the measured effect to its halfway point. Low values mean an effect from little substance, high ones a need for much substance. One may read the CC50 as the concentration that lowers cell viability or growth by half. Low values mean greater toxicity to the cells, high ones lower toxicity to the cells.

One series concerns Hepatitis C virus. The series is described as follows: Antiviral activity against HCV genotype 1b infected in human HuH7 cells after 3 days by luciferase reporter gene assay. The format is functional, organism-based, Hepacivirus hominis. As to conditions: Huh-7, 72 h. In outline:
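Huh-7 cells carrying self-replicating subgenomic genotype 1b HCV replicon with luciferase reporter (LucNeo#2), kept in DMEM high glucose plus 10% heat-inactivated FBS and 1 mg/ml G418. Seeded at 5×10^3 cells/well without G418 with various compound concentrations (DMSO stocks, 20 mM or higher); 37°C, 3 days. Cells PBS-washed, lysed, luciferase read by luminometer. EC50 from inhibition of luciferase activity.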
(In general: Reporter assays use an easily measured gene product as a stand-in for the process of interest.)

Series [1] is described as follows: Cytotoxicity against human HuH7 cells after 3 days by tetrazolium dye method. The format is cell-based, Huh-7. The essentials: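 LucNeo#2 replicon-bearing Huh-7 cells, 5×10^3 cells/well, grown without G418 with various compound concentrations at 37°C for 3 days. Viable cell number measured by water-soluble tetrazolium dye (Tetracolor One) method. CC50 taken as concentration reducing viable cell number by 50%.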

For `COc1cccc(NC(=O)c2c(NO)cc(-c3ccccc3)oc2=O)c1`, the EC50 in the series with Hepatitis C virus is 0.63 µM. Moreover, the CC50 at 72 h in series [1] is > 20 µM.

For `Nc1ccccc1NC(=O)c1c(NO)cc(-c2cccs2)oc1=O`, in the series with Hepatitis C virus, a half-maximal response (EC50) required 0.25 µM. Further, the CC50 at 72 h in series [1] is > 20 µM.

In turn, `O=C(Nc1cc([N+](=O)[O-])ccc1O)c1c(NO)cc(-c2ccccc2)oc1=O` returned an EC50 with Hepatitis C virus of 3.5 µM. The CC50 at 72 h in series [1] is > 20 µM.

For `O=C(Nc1ccc(Cl)cc1)c1c(NCCO)cc(-c2cccc(Br)c2)oc1=O`, it took 7.1 µM to reach a half-maximal effect in the series on Hepatitis C virus (EC50). In series [1], the CC50 at 72 h was found to be 17 µM.

The molecule `O=C(NC1CCCCC1)c1c(NO)cc(-c2ccccc2)oc1=O` gave an EC50 with Hepatitis C virus of 2.3 µM. In series [1], this molecule returned a CC50 at 72 h of 10.5 µM.

Regarding `CONc1cc(-c2ccc(C)cc2)oc(=O)c1C(=O)NCCCO`, the EC50 in the series on Hepatitis C virus is > 100 µM. Further, in series [1], the CC50 at 72 h was > 100 µM.

`O=C(Nc1ccc(Br)cc1)c1c(NCCO)cc(-c2cccc(Br)c2)oc1=O` yielded an EC50 in the series on Hepatitis C virus of 13 µM. The CC50 at 72 h in series [1] is > 20 µM.

Regarding `Cc1ccc(-c2cc(NO)c(C(=O)NC3CCCCC3)c(=O)o2)cc1`, the EC50 with Hepatitis C virus was 5 µM. This molecule also registered a CC50 at 72 h in series [1] of 10.1 µM.

In turn, `O=C(Nc1cccc(C(F)(F)F)c1)c1c(NO)cc(-c2cccs2)oc1=O` came in with an EC50 in the series with Hepatitis C virus of 1.8 µM. The CC50 at 72 h in series [1] was 11 µM.

In the case of `O=C(Nc1ccc(Cl)cc1)c1c(NO)cc(-c2cccs2)oc1=O`, the EC50 in the series with Hepatitis C virus stood at 3.8 µM. Besides, the CC50 at 72 h in series [1] is > 20 µM.

In the series with Hepatitis C virus, `O=C(NC1CC1)c1c(NO)cc(-c2ccc(F)cc2)oc1=O` registered an EC50 of 3.3 µM. Moreover, in series [1], the CC50 at 72 h was > 20 µM.

`O=C(Nc1ccc(Cl)cc1)c1c(NCCO)cc(-c2ccc(Br)cc2)oc1=O` gave an EC50 with Hepatitis C virus of 10 µM. In series [1], the CC50 at 72 h was > 20 µM.

In the case of `O=C(Nc1ccc(F)cc1)c1c(NCCO)cc(-c2cccc(Br)c2)oc1=O`, the EC50 in the series on Hepatitis C virus was determined as 5.5 µM. The CC50 at 72 h in series [1] was > 20 µM.

For the molecule `O=C(NCCO)c1c(N2CCCCC2)cc(-c2ccc(F)cc2)oc1=O`, the EC50 in the series on Hepatitis C virus is > 100 µM. Besides, the CC50 at 72 h in series [1] is > 100 µM.

In the case of `O=C(Nc1ccc(F)cc1)c1c(NO)cc(-c2cccs2)oc1=O`, the EC50 with Hepatitis C virus was determined as 0.65 µM. Also, in series [1], the CC50 at 72 h is > 20 µM.

In the series on Hepatitis C virus, `COc1ccccc1NC(=O)c1c(NO)cc(-c2ccccc2)oc1=O` returned an EC50 of 0.35 µM. Besides, the CC50 at 72 h in series [1] is > 20 µM.

Turning to `COc1ccccc1NC(=O)c1c(NCCO)cc(-c2cccc(Br)c2)oc1=O`, the EC50 in the series on Hepatitis C virus came to 6 µM. Besides, the CC50 at 72 h in series [1] is > 20 µM.

In the series on Hepatitis C virus, `O=C(NC1CCCCC1)c1c(NO)cc(-c2ccc(F)cc2)oc1=O` gave a half-maximal effective concentration (EC50) of 3.2 µM. The molecule further came in with a CC50 at 72 h in series [1] of 11.4 µM.

In the series on Hepatitis C virus, `Cc1ccccc1NC(=O)c1c(NO)cc(-c2cccs2)oc1=O` displayed an EC50 of 0.59 µM. Also, in series [1], the CC50 at 72 h was > 20 µM.

For the molecule `COc1ccc(-c2cc(NO)c(C(=O)NC3CCCCC3)c(=O)o2)cc1`, in the series on Hepatitis C virus, the response was half-maximal at 4.1 µM (EC50). In series [1], the CC50 at 72 h turned out to be 13.9 µM.

In the case of `O=C(NCCBr)c1c(NCCO)cc(-c2cccs2)oc1=O`, the 50% effective concentration (EC50) in the series on Hepatitis C virus turned out to be 15 µM. In series [1], the CC50 at 72 h is > 20 µM.

For `CCOc1ccccc1NC(=O)c1c(NCCO)cc(-c2ccc(Br)cc2)oc1=O`, in the series with Hepatitis C virus, the EC50 is > 20 µM. The CC50 at 72 h in series [1] was > 20 µM.

`COc1ccc(NC(=O)c2c(NCCO)cc(-c3ccc(Br)cc3)oc2=O)cc1` had an EC50 in the series with Hepatitis C virus of 14 µM. Moreover, the CC50 at 72 h in series [1] is > 20 µM.

In the series on Hepatitis C virus, `O=C(NC1CC1)c1c(NO)cc(-c2ccc(Cl)cc2)oc1=O` displayed an EC50 of 2.9 µM. In addition, the half-maximal cytotoxic concentration (CC50) at 72 h in series [1] amounted to 12.8 µM.

As to `CCOc1ccccc1NC(=O)c1c(NCCO)cc(-c2cccs2)oc1=O`, the EC50 in the series with Hepatitis C virus amounted to 5.1 µM. The same molecule showed a CC50 at 72 h in series [1] of 10 µM.

For the molecule `O=C(Nc1ccccc1)c1c(NO)cc(-c2cccs2)oc1=O`, a half-maximal effect with Hepatitis C virus (EC50) was put at 1.3 µM. Further, the CC50 at 72 h in series [1] was > 20 µM.

Turning to `O=C(Nc1ccccc1)c1c(NCCO)cc(-c2cccc(Br)c2)oc1=O`, in the series with Hepatitis C virus, the EC50 is > 20 µM. Moreover, the CC50 at 72 h in series [1] is > 20 µM.

On to `CCOc1ccccc1NC(=O)c1c(NCCO)cc(-c2ccccc2)oc1=O`, for which the EC50 in the series on Hepatitis C virus was > 20 µM. In series [1], the CC50 at 72 h was > 20 µM.

`Cc1ccc(NC(=O)c2c(NO)cc(-c3cccs3)oc2=O)cc1` registered an EC50 with Hepatitis C virus of 0.39 µM. Further, the CC50 at 72 h in series [1] is > 20 µM.

Consider `COc1ccccc1NC(=O)c1c(NCCO)cc(-c2cccs2)oc1=O`, for which the EC50 in the series with Hepatitis C virus is > 20 µM. Further, in series [1], the CC50 at 72 h is > 20 µM.

In the case of `O=C(Nc1ccc(Br)cc1)c1c(NO)cc(-c2cccs2)oc1=O`, a half-maximal effect in the series on Hepatitis C virus (EC50) was put at 6 µM. In series [1], the CC50 at 72 h was > 20 µM.

As to `O=C(Nc1ccccc1O)c1c(NCCO)cc(-c2ccccc2)oc1=O`, in the series with Hepatitis C virus, the EC50 is > 20 µM. The CC50 at 72 h in series [1] was > 20 µM.

Turning to `COc1cccc(NC(=O)c2c(NCCO)cc(-c3cccs3)oc2=O)c1`, the EC50 in the series on Hepatitis C virus is > 20 µM. In addition, in series [1], the CC50 at 72 h was > 20 µM.

Molecule `COc1ccc(NC(=O)c2c(NO)cc(-c3cccs3)oc2=O)cc1` had an EC50 with Hepatitis C virus of 0.2 µM. For the same molecule, the CC50 at 72 h in series [1] was > 20 µM.

With `COc1cccc(NC(=O)c2c(NCCO)cc(-c3ccc(Br)cc3)oc2=O)c1`, the EC50 with Hepatitis C virus is > 20 µM. The CC50 at 72 h in series [1] is > 20 µM.

In turn, `O=C(Nc1ccccc1O)c1c(NO)cc(-c2ccccc2)oc1=O` had an EC50 in the series with Hepatitis C virus of 1.7 µM. Also, the midpoint of cytotoxicity in series [1], the CC50 at 72 h, lay at 14 µM.

As for `O=C(Nc1ccc(Br)cc1)c1c(NCCO)cc(-c2ccc(Br)cc2)oc1=O`, the EC50 in the series on Hepatitis C virus worked out at 14.4 µM. Besides, the CC50 at 72 h in series [1] was > 20 µM.

In the series on Hepatitis C virus, `Nc1ccccc1NC(=O)c1c(NO)cc(-c2ccccc2)oc1=O` had an EC50 of 0.48 µM. The CC50 at 72 h in series [1] is > 20 µM.

Consider `COc1ccccc1NC(=O)c1c(NCCO)cc(-c2ccc(Br)cc2)oc1=O`, for which the EC50 in the series on Hepatitis C virus was > 20 µM. The CC50 at 72 h in series [1] was > 20 µM.

With `Cc1cccc(NC(=O)c2c(NO)cc(-c3cccs3)oc2=O)c1`, the EC50 with Hepatitis C virus worked out at 0.47 µM. Further, the CC50 at 72 h in series [1] is > 20 µM.

Take `CCC[C@H](NC(=O)[C@@H]1[C@H]2CCC[C@H]2CN1C(=O)[C@@H](NC(=O)[C@@H](NC(=O)c1cnccn1)C1CCCCC1)C(C)(C)C)C(=O)C(=O)NC1CC1` [TELAPREVIR]: in the series with Hepatitis C virus, a half-maximal effect (EC50) was put at 0.36 µM. Also, the CC50 at 72 h in series [1] is > 20 µM.

Regarding `CCOc1ccccc1NC(=O)c1c(NCCO)cc(-c2cccc(Br)c2)oc1=O`, in the series on Hepatitis C virus, the EC50 is > 20 µM. Besides, the CC50 at 72 h in series [1] was > 20 µM.

With `O=C(NC1CCCCC1)c1c(NO)cc(-c2ccc(Cl)cc2)oc1=O`, the EC50 with Hepatitis C virus amounted to 2.2 µM. In series [1], the CC50 at 72 h is 8.8 µM.

Molecule `CCOc1ccccc1NC(=O)c1c(NO)cc(-c2ccccc2)oc1=O` gave an EC50 with Hepatitis C virus of 1.1 µM. For the same molecule, the CC50 at 72 h in series [1] was > 20 µM.

`O=C(Nc1cccc(C(F)(F)F)c1)c1c(NO)cc(-c2ccccc2)oc1=O` displayed an EC50 with Hepatitis C virus of 1.2 µM. In series [1], the CC50 at 72 h is 19 µM.
